Measured values taken from article PMC8177101 (Chemical research in toxicology, 2020).

Assays:
[1] = CellTiter Glo cytotoxicity; assay type: cell-based; conditions: human
Method in brief: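 Human HapMap lymphoblastoid lines grown in RPMI 1640 with 15% heat-inactivated FBS at 37 °C, 5% CO2, low passage (<10). Preliminary cytotoxicity dose-response to the test compound (a diepoxide) read by CellTiter Glo as cellular ATP level; IC50 taken from the dose-response curves.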

[2] = test system: HapMap lymphoblastoid cell lines; experiment: Micronuclei; assay type: cell-based, human; conditions: then 96 h in fresh media, averaged over all cell lines
Method in brief: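 Ten GSTT1-negative and 8 GSTT1-positive lymphoblastoid lines were grown in RPMI 1640 with 15% heat-inactivated FBS at 37 °C, 5% CO2, passage <10. Cells were seeded at 0.5 million per 4 ml and rested 24 h. They were exposed to 0, 5 or 10 μM test compound for 6 h in triplicate, pelleted, then held 96 h in fresh medium. Micronuclei were scored with the Litron kit by flow cytometry.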

[3] = test system: HapMap lymphoblastoid cell lines; experiment: Apoptosis, Annexin V / PI flow cytometry; assay type: cell-based, human; conditions: 0, 5 or 10 μM DEB, 24 h, 18 cell lines; Anova p < 0.001
[4] = ref [10], [11]; cited from earlier work

C1OC1C1CO1 (centres unmarked) [DEB, 1,2,3,4-diepoxybutane]
IC50 [1]: 2 to 6 µM | fold increase of mean percent of MN positive cells ([2]; 5 μM DEB 6 h): 1.8 fold | fold increase of mean percent of MN positive cells ([2]; 10 μM DEB 6 h): 2.4 fold | percentage of Annexin V-labeled cells [3]: increase in the percentage of Annexin V-labeled cells | mutagenic potency as compared to BD-derived monoepoxides [4]: up to 200 fold
